Test results taken from ChEMBL document CHEMBL4219167, “Disulfiram-based disulfides as narrow-spectrum antibacterial agents” (Bioorg Med Chem Lett, 2018).
pIC50: −log10 of the molar value. Values after ≈ are worked out from the molar mass of the structure shown.

What was measured:
Staphylococcus aureus [1] = experiment: Antibacterial activity against methicillin-resistant Staphylococcus aureus COL after 20 hrs by broth microdilution assay; assay type: functional
Staphylococcus aureus [2] = experiment: Antibacterial activity against vancomycin-resistant Staphylococcus aureus HIP14300 after 20 hrs by broth microdilution assay; assay type: functional; details: HIP14300, 20 h
[3] = test system: Staphylococcus epidermidis; experiment: Antibacterial activity against vancomycin-intermediate resistant Staphylococcus epidermidis NRS6 after 20 hrs by broth microdilution assay; assay type: functional; details: NRS6, 20 h
Streptococcus pyogenes = experiment: Antibacterial activity against Streptococcus pyogenes H293 after 20 hrs by broth microdilution assay; assay type: functional; details: H293, 20 h
Streptococcus agalactiae = experiment: Antibacterial activity against Streptococcus agalactiae SGBS005 after 20 hrs by broth microdilution assay; assay type: functional; details: SGBS005, 20 h
Streptococcus pneumoniae = experiment: Antibacterial activity against Streptococcus pneumoniae TCH8431 after 20 hrs by broth microdilution assay; assay type: functional; details: TCH8431, 20 h
Enterococcus faecium = experiment: Antibacterial activity against vancomycin-resistant Enterococcus faecium ATCC 700221 after 20 hrs by broth microdilution assay; assay type: functional; details: ATCC 700221, 20 h
Procedure, shortened: (§1)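 Brain heart infusion broth at 37°C; E. faecium under 5% CO2. Cells at 0.5 McFarland are diluted 1:100 and exposed to serial dilutions (DMSO stocks 1 mM or 1 mg/mL; controls in water).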

[4] = test system: Staphylococcus epidermidis; experiment: Antibacterial activity against vancomycin-intermediate resistant Staphylococcus epidermidis NRS53 after 20 hrs by broth microdilution assay; assay type: functional; details: NRS53, 20 h
Staphylococcus aureus [5] = experiment: Antibacterial activity against vancomycin-intermediate resistant Staphylococcus aureus AR-217 after 20 hrs by broth microdilution assay; assay type: functional; details: AR-217, 20 h
Bacillus anthracis [6] = experiment: Antibacterial activity against Bacillus anthracis Ames 35 after 20 hrs by broth microdilution assay; assay type: functional; details: Ames 35, 20 h
Bacillus anthracis [7] = experiment: Antibacterial activity against Bacillus anthracis Sterne 34F2 after 20 hrs by broth microdilution assay; assay type: functional; details: Sterne 34F2, 20 h
Bacillus anthracis [8] = experiment: Antibacterial activity against Bacillus anthracis UM23-1 after 20 hrs by broth microdilution assay; assay type: functional; details: UM23-1, 20 h
Bacillus anthracis [9] = experiment: Antibacterial activity against Bacillus anthracis Weybridge after 20 hrs by broth microdilution assay; assay type: functional
Francisella tularensis = experiment: Antibacterial activity against Francisella tularensis Utah 112 after 20 hrs by broth microdilution assay; assay type: functional; details: Utah 112, 20 h
Yersinia pestis [10] = experiment: Antibacterial activity against Yersinia pestis Kim D2 after 20 hrs by broth microdilution assay; assay type: functional; details: Kim D2, 20 h
Yersinia pestis [11] = experiment: Antibacterial activity against Yersinia pestis Kuma D7 after 20 hrs by broth microdilution assay; assay type: functional; details: Kuma D7, 20 h
Bacillus cereus = experiment: Antibacterial activity against Bacillus cereus Gibson 971 after 20 hrs by broth microdilution assay; assay type: functional; details: Gibson 971, 20 h
Corynebacterium striatum = experiment: Antibacterial activity against Corynebacterium striatum FS-1 after 20 hrs by broth microdilution assay; assay type: functional; details: FS-1, 20 h
Listeria monocytogenes = experiment: Antibacterial activity against Listeria monocytogenes Gibson after 20 hrs by broth microdilution assay; assay type: functional; procedure, shortened: as §1
Micrococcus luteus = experiment: Antibacterial activity against Micrococcus luteus SK58 after 20 hrs by broth microdilution assay; assay type: functional; details: SK58, 20 h
Rhodococcus erythropolis = experiment: Antibacterial activity against Rhodococcus erythropolis SK121 after 20 hrs by broth microdilution assay; assay type: functional; details: SK121, 20 h
Procedure, shortened: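 R. erythropolis grown in brain heart infusion broth at 30°C. A 0.5 McFarland suspension diluted 1:100 is treated with serial dilutions from 1 mM or 1 mg/mL DMSO stocks; control antibiotics are in water.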

Acinetobacter baumannii = experiment: Antibacterial activity against Acinetobacter baumannii AB5075 after 20 hrs by broth microdilution assay; assay type: functional; details: AB5075, 20 h
Brucella neotomae = experiment: Antibacterial activity against Brucella neotomae 5K33 after 20 hrs by broth microdilution assay; assay type: functional; details: 5K33, 20 h
Burkholderia multivorans = experiment: Antibacterial activity against Burkholderia multivorans CF2 after 20 hrs by broth microdilution assay; assay type: functional; details: CF2, 20 h
Procedure, shortened: (§2)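 Medium is tryptic soy broth, 37°C. Overnight culture is adjusted to 0.5 McFarland, diluted 1:100 and exposed to serial dilutions (test agents from 1 mM or 1 mg/mL DMSO stocks; control antibiotics in water). Incubation lasts 20 h. MIC is the lowest concentration with no visible growth.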

Burkholderia cepacia = experiment: Antibacterial activity against Burkholderia cepacia UCB 717 after 20 hrs by broth microdilution assay; assay type: functional; details: UCB 717, 20 h; procedure, shortened: as §2
Citrobacter freundii = experiment: Antibacterial activity against Citrobacter freundii 4_7_47CFAA after 20 hrs by broth microdilution assay; assay type: functional
Procedure, shortened: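 Brucella broth, 37°C, 5% CO2. Inoculum is 0.5 McFarland diluted 1:100, with serial drug dilutions from DMSO stocks (1 mM or 1 mg/mL) and control antibiotics in water.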

Escherichia coli = experiment: Antibacterial activity against Escherichia coli DC10B after 20 hrs by broth microdilution assay; assay type: functional; procedure, shortened: as §2
Klebsiella pneumoniae = experiment: Antibacterial activity against Klebsiella pneumoniae 700603 after 20 hrs by broth microdilution assay; assay type: functional; details: Klebsiella pneumoniae, 700603, 20 h; procedure, shortened: as §2
Proteus mirabilis = experiment: Antibacterial activity against Proteus mirabilis HM-752 after 20 hrs by broth microdilution assay; assay type: functional; details: HM-752, 20 h; procedure, shortened: as §2
Pseudomonas aeruginosa = experiment: Antibacterial activity against Pseudomonas aeruginosa ATCC 15442 after 20 hrs by broth microdilution assay; assay type: functional; details: ATCC 15442, 20 h; procedure, shortened: as §2
Salmonella typhi = experiment: Antibacterial activity against Salmonella typhi Ty2 after 20 hrs by Todd Hewitt broth broth microdilution method; assay type: functional, Salmonella enterica subsp. enterica serovar Typhi str. Ty2; details: Salmonella enterica
Yersinia enterocolitica = experiment: Antibacterial activity against Yersinia enterocolitica WA-314 after 20 hrs by broth microdilution assay; assay type: functional; details: WA-314, 20 h
Procedure, shortened: (§3)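 Yersinia cultured in tryptic soy broth at 28°C. A 0.5 McFarland suspension diluted 1:100 receives serial dilutions of agents from 1 mM or 1 mg/mL DMSO stocks; control antibiotics are in water.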

Shigella dysenteriae = experiment: Antibacterial activity against Shigella dysenteriae Newcastle 1934 after 20 hrs by broth microdilution assay; assay type: functional; details: Newcastle 1934, 20 h; procedure, shortened: as §2
Vibrio cholerae = experiment: Antibacterial activity against Vibrio cholerae TS D4 after 20 hrs by Todd Hewitt broth broth microdilution method; assay type: functional; details: TS D4, 20 h
[12] = test system: Yersinia pseudotuberculosis; experiment: Antibacterial activity against Yersinia pseudotuberculosis P61 after 20 hrs by broth microdilution assay; assay type: functional; details: P61, 20 h; procedure, shortened: as §3
HepG2 = experiment: Cytotoxicity against human HepG2 cells assessed as reduction in cell viability after 72 hrs by MTT assay; assay type: cell-based; details: HepG2, 72 h

Row | SMILES | MIC (Staphylococcus aureus [1]) [µM] | MIC (Staphylococcus aureus [2]) [µM] | MIC [3] [µM] | MIC (Streptococcus pyogenes) [µM] | MIC (Streptococcus agalactiae) [µM] | MIC (Streptococcus pneumoniae) [µM] | MIC (Enterococcus faecium) [µM] | MIC (Staphylococcus aureus [5]) [µM] | MIC (Bacillus anthracis [6]) [µM] | MIC (Bacillus anthracis [7]) [µM] | MIC (Bacillus anthracis [8]) [µM] | MIC (Bacillus anthracis [9]) [µM] | MIC (Francisella tularensis) [µM] | MIC (Yersinia pestis [10]) [µM] | MIC (Yersinia pestis [11]) [µM] | MIC (Bacillus cereus) [µM] | MIC (Corynebacterium striatum) [µM] | MIC (Listeria monocytogenes) [µM] | MIC (Micrococcus luteus) [µM] | MIC (Rhodococcus erythropolis) [µM] | also measured
1 | CN[C@H](CC(C)C)C(=O)N[C@H]1C(=O)N[C@@H](CC(N)=O)C(=O)N[C@H]2C(=O)N[C@H]3C(=O)N[C@H](C(=O)N[C@H](C(=O)O)c4cc(O)cc(O)c4-c4cc3ccc4O)[C@H](O)c3ccc(c(Cl)c3)Oc3cc2cc(c3O[C@@H]2O[C@H](CO)[C@@H](O)[C@H](O)[C@H]2O[C@H]2C[C@](C)(N)[C@H](O)[C@H](C)O2)Oc2ccc(cc2Cl)[C@H]1O [VANCOMYCIN] | 1 (≈ 1.45 µg/mL) | > 32 | 8 (≈ 11.6 µg/mL) | ≤ 0.5 | ≤ 0.5 | ≤ 0.5 | > 32 |  |  |  |  |  |  |  |  |  |  |  |  |  | MIC [4]: 8 µg/mL (≈ 5.52 µM)
2 | CCCSSC(=S)N(CC)CC | 16 (≈ 3.57 µg/mL) | 16 (≈ 3.57 µg/mL) | 32 (≈ 7.15 µg/mL) | 32 (≈ 7.15 µg/mL) | > 32 | > 32 | > 32 | 8 (≈ 1.79 µg/mL) | 4 (≈ 0.894 µg/mL) | 4 (≈ 0.894 µg/mL) | 4 (≈ 0.894 µg/mL) | 4 (≈ 0.894 µg/mL) | 32 (≈ 7.15 µg/mL) | 16 (≈ 3.57 µg/mL) | 32 (≈ 7.15 µg/mL) | 1 (≈ 0.223 µg/mL) | > 32 | 16 (≈ 3.57 µg/mL) | 16 (≈ 3.57 µg/mL) | 16 (≈ 3.57 µg/mL) | MIC (Acinetobacter baumannii): > 32 µM; MIC (Brucella neotomae): > 32 µM; MIC (Burkholderia multivorans): 32 µM (≈ 7.15 µg/mL); MIC (Burkholderia cepacia): > 32 µM; MIC (Citrobacter freundii): > 32 µM; MIC (Escherichia coli): > 32 µM; MIC (Klebsiella pneumoniae): > 32 µM; MIC (Proteus mirabilis): > 32 µM; MIC (Pseudomonas aeruginosa): > 32 µM; MIC (Salmonella typhi): > 32 µM; MIC (Yersinia enterocolitica): > 32 µM; MIC (Shigella dysenteriae): > 32 µM; MIC (Vibrio cholerae): 32 µM (≈ 7.15 µg/mL); MIC [12]: > 32 µM; pIC50 (HepG2): 4.29
3 | CCN(CC)C(=S)SSCc1ccccc1 | 8 (≈ 2.17 µg/mL) | 8 (≈ 2.17 µg/mL) | 8 (≈ 2.17 µg/mL) | > 32 | > 32 | > 32 | 32 (≈ 8.69 µg/mL) | 2 (≈ 0.543 µg/mL) | 4 (≈ 1.09 µg/mL) | 4 (≈ 1.09 µg/mL) | 2 (≈ 0.543 µg/mL) | 4 (≈ 1.09 µg/mL) | 32 (≈ 8.69 µg/mL) | 16 (≈ 4.34 µg/mL) | 32 (≈ 8.69 µg/mL) | 2 (≈ 0.543 µg/mL) | 32 (≈ 8.69 µg/mL) | 8 (≈ 2.17 µg/mL) | 16 (≈ 4.34 µg/mL) | 16 (≈ 4.34 µg/mL) | MIC (Acinetobacter baumannii): > 32 µM; MIC (Brucella neotomae): 32 µM (≈ 8.69 µg/mL); MIC (Burkholderia multivorans): 32 µM (≈ 8.69 µg/mL); MIC (Burkholderia cepacia): > 32 µM; MIC (Citrobacter freundii): > 32 µM; MIC (Escherichia coli): > 32 µM; MIC (Klebsiella pneumoniae): > 32 µM; MIC (Proteus mirabilis): > 32 µM; MIC (Pseudomonas aeruginosa): > 32 µM; MIC (Salmonella typhi): > 32 µM; MIC (Yersinia enterocolitica): > 32 µM; MIC (Shigella dysenteriae): > 32 µM; MIC (Vibrio cholerae): > 32 µM; MIC [12]: > 32 µM
